# Results: PubChem BioAssay
# Calls of active or inactive are those of the source.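 The calls were made as follows, unless noted: active = viability at or below 10% of carrier control in both of two separate runs; inconclusive = viability at or below 10% in only one of the two runs; inactive = the rest.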
# Columns and labels:
# [1] = reducers of endogenous Her2 protein level, primary screen, SKBR3 breast tumor cells, AlphaScreen, ATP viability (AID 461;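 active = Her2 level under about 52% in both replicate screens, with viability over 70% of control, limit read from the data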;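 as to Her2 level: lower value means less Her2 protein in the cells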;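 as to viability: percent of carrier control wells set as 100% viability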); settings: 18-24 h, measured here: SKBR3 viability, ATP luminescence, at 10 µM
# [2] = biological target: Receptor tyrosine-protein kinase erbB-2 (Homo sapiens) (UniProt P04626); experiment: as above; settings: 18-24 h, at 10 µM, stronger effect = lower value
# [3] = SK-BR-3 cell growth inhibitors, pilot screen, 24 h, human (AID 572); settings: SK-BR-3 viability, CellTiter-Glo luminescence, at 10 µM, stronger effect = lower value;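 also: compound exposure lasted between 18 and 24 h rather than exactly 24 h; 100% = carrier-treated control wells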
# [4] = HUVEC growth inhibition – cell-based, human, primary screen (AID 575;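 active = viability at or below 30% in both replicate assays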;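 also: 100% = median of untreated cell wells with 0.1% DMSO on each plate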); settings: HUVEC proliferation, CellTiter-Glo luminescence, 72 h; at 10 µM; stronger effect = lower value
# Summary of the method: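 material = primary HUVEC, no more than 12 passages | input = 1250 cells per well | controls = vehicle and MePR control wells | measured by = CTG luminescence | times = 72 h compound incubation | format = collagen-coated 384-well format | read-out = % viability vs DMSO wells | doses = single 10 µM dose, 0.1% DMSO, from 5x medium stock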
# [5] = growth inhibitors of H69AR lung tumor, primary screen, human, duplicate replicates (AID 580;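 active = viability at or under a set limit in both replicates, limit being median viability minus 3 SD, cut at about 48% in these data, passing the limit was not always enough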;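 also: 100% = mean luminescence of untreated wells and 0% = no signal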); settings: H69AR lung tumor cells viability, ATP luminescence, 72 h; at 10 µM; stronger effect = lower value
# [6] = reversal of MRP1-mediated doxorubicin resistance, pilot screen, H69AR cells, doxorubicin co-treatment (AID 601;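 active = viability loss from added drug above about 55%, and viability with drug at most 40%, in both replicates, limit read from the data, passing the limit was not always enough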); settings: CellTiter-Glo, 72 h, at 10 µM; for differential viability (reversal): stronger effect = higher value
# [7] = 384-well plate pilot, post-Golgi transport modulator project, inhibition of yeast transport mutant growth (AID 636; in the data active = inhibition above about 31%); settings: absorbance 615 nm, about 18 h, stronger effect = higher value
# [8] = growth suppression of yeast trafficking mutant, preliminary HTS, modulators of trafficking downstream of Golgi apparatus project, 1536-format plate, OD 615 nm (AID 637; in the data active = inhibition above about 30%); settings: yeast transport mutant growth, absorbance 615 nm, 18 h; stronger effect = higher value
# [9] = H69AR cells + 2 uM doxorubicin, measured here: viability with 2 uM doxorubicin, stronger effect = lower value
# [10] = H69AR cells, compound alone cytotoxicity
# Sequence of Receptor tyrosine-protein kinase erbB-2 (Homo sapiens) (P04626 whole entry, looked up): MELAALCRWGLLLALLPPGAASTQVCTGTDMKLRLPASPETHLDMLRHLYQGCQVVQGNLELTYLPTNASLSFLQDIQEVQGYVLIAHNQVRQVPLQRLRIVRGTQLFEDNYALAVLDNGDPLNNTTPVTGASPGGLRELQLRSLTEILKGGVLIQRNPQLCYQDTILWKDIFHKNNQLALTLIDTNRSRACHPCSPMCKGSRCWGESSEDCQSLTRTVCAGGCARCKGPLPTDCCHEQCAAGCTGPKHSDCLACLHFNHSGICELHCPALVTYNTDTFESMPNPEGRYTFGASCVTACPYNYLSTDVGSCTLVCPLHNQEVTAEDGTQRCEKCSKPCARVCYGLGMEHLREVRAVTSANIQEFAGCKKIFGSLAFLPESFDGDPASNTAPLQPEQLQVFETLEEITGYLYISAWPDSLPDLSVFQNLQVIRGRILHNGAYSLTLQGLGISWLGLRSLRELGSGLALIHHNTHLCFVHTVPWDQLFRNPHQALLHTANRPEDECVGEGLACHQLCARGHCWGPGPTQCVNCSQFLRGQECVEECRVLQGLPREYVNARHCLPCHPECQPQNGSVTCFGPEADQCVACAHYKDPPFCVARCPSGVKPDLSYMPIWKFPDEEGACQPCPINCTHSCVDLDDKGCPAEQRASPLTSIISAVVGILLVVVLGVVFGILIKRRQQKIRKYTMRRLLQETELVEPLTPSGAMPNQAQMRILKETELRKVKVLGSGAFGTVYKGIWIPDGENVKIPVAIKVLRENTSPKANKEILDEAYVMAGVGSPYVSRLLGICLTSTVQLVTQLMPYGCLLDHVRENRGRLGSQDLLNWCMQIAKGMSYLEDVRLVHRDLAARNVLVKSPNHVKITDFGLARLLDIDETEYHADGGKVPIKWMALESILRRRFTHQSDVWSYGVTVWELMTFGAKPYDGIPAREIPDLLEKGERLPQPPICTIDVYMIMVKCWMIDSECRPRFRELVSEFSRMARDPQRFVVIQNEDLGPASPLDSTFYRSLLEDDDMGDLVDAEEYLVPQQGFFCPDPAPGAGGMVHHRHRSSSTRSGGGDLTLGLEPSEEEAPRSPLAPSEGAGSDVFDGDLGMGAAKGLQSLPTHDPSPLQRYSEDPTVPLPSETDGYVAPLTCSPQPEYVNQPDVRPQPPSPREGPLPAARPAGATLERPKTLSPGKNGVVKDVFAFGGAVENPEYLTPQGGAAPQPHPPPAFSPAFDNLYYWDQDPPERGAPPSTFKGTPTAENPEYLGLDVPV
Structure (SMILES),viability [1],Her2 level [2],viability [3],viability [4],viability [5],differential viability (reversal) ([6]; H69AR cells + 2 uM doxorubicin),"viability [6, 9]","viability [6, 10]",inhibition [7],inhibition [8]
COc1cccc(OC)c1C(=O)Nc1ccc(CN2CCCCC2)cc1,98.5%,84% (inactive),98.5% (inactive),102% (inactive),89.4% (inactive),8.96% (inactive),80.4%,89.4%,-0.66% (inactive),-2.06% (inactive)
c1ccc(SCc2nc3ccccc3[nH]2)nc1,99.5%,107% (inactive),99.5% (inactive),103% (inactive),90.6% (inactive),-6.88% (inactive),97.5%,90.6%,-5.87% (inactive),22.3% (inactive)
O=C(NCC1CCCO1)C1CCCN(Cc2cnn(-c3ccccc3)c2-n2cccc2)C1 (stereo not given),83.5%,124% (inactive),83.5% (inactive),83.4% (inactive),85.2% (inactive),40.7% (inactive),44.5%,85.2%,-1.45% (inactive),-8.33% (inactive)
NC(=O)NC(=O)CSc1cccc(C(F)(F)F)c1,138%,94.5% (inactive),138% (inactive),90.1% (inactive),88.2% (inactive),1.01% (inactive),87.2%,88.2%,-8.63% (inactive),2.22% (inactive)
CC(C)N(C(=O)CSc1nnc(-c2cc3ccccc3cc2O)n1Cc1ccco1)C(C)C,90.5%,76% (inactive),90.5% (inactive),66.4% (inactive),83.4% (inactive),1.54% (inactive),81.9%,83.4%,-5.81% (inactive),-0.66% (inactive)
Nc1nc2sc3c(c2c(=O)s1)CCCC3,112%,108% (inactive),112% (inactive),60.3% (inactive),74.7% (inactive),-3.39% (inactive),78.1%,74.7%,-2.24% (inactive),1.31% (inactive)
Clc1ccc(Cn2ncc3c(NCc4cccnc4)ncnc32)cc1,77.5%,86% (inactive),77.5% (inactive),90.5% (inactive),92% (inactive),-4.09% (inactive),96.1%,92%,-0.53% (inactive),3.77% (inactive)
CCC1c2ccc(C)n2CCN1C(=O)Nc1ccccc1OC (stereo not given),89.5%,69.5% (inactive),89.5% (inactive),97.7% (inactive),78.9% (inactive),-10.8% (inactive),89.7%,78.9%,-6.13% (inactive),4.59% (inactive)
N#C/C(=C(/O)CN1CCOCC1)c1nc2ccccc2s1,89.5%,145% (inactive),89.5% (inactive),99.3% (inactive),106% (inactive),5.77% (inactive),100%,106%,2.73% (inactive),-13.8% (inactive)
CCOC(=O)c1[nH]c(C)c(C(=O)NCc2ccccn2)c1C,134%,115% (inactive),134% (inactive),83.4% (inactive),102% (inactive),4.79% (inactive),96.8%,102%,-5.07% (inactive),9.37% (inactive)
Cc1oc(-c2ccccc2F)nc1CS(=O)(=O)CC(=O)NCc1ccco1,116%,124% (inactive),116% (inactive),85.9% (inactive),93.8% (inactive),7.03% (inactive),86.8%,93.8%,-3.2% (inactive),-2.62% (inactive)
CNC(=O)CSc1nnc(-c2ccc(S(=O)(=O)N3CCCC3)cc2)n1-c1cccc(C)c1C,79.5%,78.5% (inactive),79.5% (inactive),86.4% (inactive),88.9% (inactive),11.7% (inactive),77.2%,88.9%,-4.86% (inactive),-1.15% (inactive)
CC(=O)c1cccc(S(=O)(=O)N2CCC(n3nnc4cc(F)ccc43)CC2)c1,88%,92.5% (inactive),88% (inactive),92.9% (inactive),93.9% (inactive),8.11% (inactive),85.8%,93.9%,-5.14% (inactive),-2.62% (inactive)
O=C(CCSc1ccccc1)N1CCOCC1,94%,98.5% (inactive),94% (inactive),96.7% (inactive),93.5% (inactive),-0.87% (inactive),94.4%,93.5%,-5.39% (inactive),-2.13% (inactive)
CC1/C(=N/O)C(CN(C)C)C2CC1C2(C)C (stereo not given),107%,84.5% (inactive),107% (inactive),99.3% (inactive),108% (inactive),31.7% (inactive),76.3%,108%,-3.38% (inactive),-3.49% (inactive)
COc1cc(OC)c(C2N(C)c3ccccc3N2C)cc1OC,91.5%,112% (inactive),91.5% (inactive),86.7% (inactive),107% (inactive),8.16% (inactive),98.4%,107%,-5.68% (inactive),4.26% (inactive)
c1ccc(CC2CCN(C(c3cccs3)c3nnnn3C3CCCC3)CC2)cc1 (stereo not given),102%,128% (inactive),102% (inactive),91.9% (inactive),93.4% (inactive),-0.24% (inactive),93.7%,93.4%,1.92% (inactive),-0.63% (inactive)
Cc1ccc(-n2nnnc2SCC(=O)Nc2c(C)n(C)n(-c3ccccc3)c2=O)cc1,102%,104% (inactive),102% (inactive),105% (inactive),90.8% (inactive),-13.5% (inactive),104%,90.8%,0.8% (inactive),10.8% (inactive)
Cc1cc(C)nc(N2CCCC(C(=O)Nc3nc4ccc(S(C)(=O)=O)cc4s3)C2)n1 (stereo not given),80.5%,90% (inactive),80.5% (inactive),79.5% (inactive),83.7% (inactive),-9.45% (inactive),93.2%,83.7%,0% (inactive),10.8% (inactive)
O=C1CN(C(=O)CN2CCCC2)C(c2ccccc2)c2cc(Br)ccc2N1 (stereo not given),94%,91% (inactive),94% (inactive),75.8% (inactive),102% (inactive),4.63% (inactive),97.2%,102%,-4.67% (inactive),1.61% (inactive)
COc1ccc2nc3oc(C(=O)N4CCCCC4)cc3cc2c1,98%,90.5% (inactive),98% (inactive),86.5% (inactive),86.7% (inactive),2.71% (inactive),83.9%,86.7%,-5.26% (inactive),-3.67% (inactive)
CC(C)N(C(=O)COC(=O)c1ccc(O)cc1)C(C)C,96.5%,87.5% (inactive),96.5% (inactive),88.3% (inactive),97.6% (inactive),9.85% (inactive),87.8%,97.6%,0.39% (inactive),-0.16% (inactive)
Cc1cc(C)n(-c2nc3nonc3nc2-n2nc(C)cc2C)n1,91.5%,83% (inactive),91.5% (inactive),83.3% (inactive),105% (inactive),14.7% (inactive),90.3%,105%,-2.5% (inactive),-3.17% (inactive)
COc1ccc(CC(=O)Nc2ccc(-c3nnc(-c4ccc(C)cc4)o3)cc2)cc1,114%,81.5% (inactive),114% (inactive),69.9% (inactive),4.72% (active),-0.04% (inactive),4.76%,4.72%,-1.58% (inactive),-1.75% (inactive)
COc1ccc(C2C(C(=O)c3sc(C)nc3C)=C(O)C(=O)N2CCN(C)C)cc1OC (stereo not given),108%,111% (inactive),108% (inactive),99.3% (inactive),86.7% (inactive),-8.1% (inactive),94.8%,86.7%,-2.27% (inactive),-2.79% (inactive)
CCSc1oc(-c2cccs2)nc1S(=O)(=O)c1ccccc1,93.5%,104% (inactive),93.5% (inactive),59.9% (inactive),82% (inactive),5.72% (inactive),76.3%,82%,-5.33% (inactive),1.83% (inactive)
CC(=O)c1ccc(Oc2cc(C)nc(-n3nc(C)cc3C)n2)cc1,107%,96% (inactive),107% (inactive),51.7% (inactive),29.4% (active),-36.8% (inactive),66.2%,29.4%,-5.87% (inactive),-2.1% (inactive)
O=S(=O)(Nc1ccccn1)c1ccc(Oc2ccccc2)cc1,88%,87.5% (inactive),88% (inactive),87.8% (inactive),98.8% (inactive),10.5% (inactive),88.3%,98.8%,-2.57% (inactive),-1.11% (inactive)
